Test results from ChEMBL document CHEMBL1156597, “Structure-activity relationship of kahalalide F synthetic analogues” (J Med Chem, 2008).

Tests used:
HeLa = assay: Cytotoxicity against human HeLa cells after 48 hrs by SRB assay; assay type: functional; details: for CC50: read-out: LC50 (the source's name)
Procedure, shortened: (§1)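 Cells grown in RPMI 1640 with 10% FBS and penicillin/streptomycin at 37 °C and 5% CO₂, trypsinized, then seeded at 5 × 10³/well. After 18 h drug-free attachment, samples in DMSO/EtOH/PBS (0.5:0.5:99) were added for 48 h continuous exposure. Cells were fixed with cold TCA (1 h, 4 °C) and stained with SRB (10 min). Tris-solubilized stain read at 490 nm. Triplicate wells, mean ± SD; GI₅₀ derived.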

HT-29 = assay: Cytotoxicity against human HT29 cells after 48 hrs by SRB assay; assay type: functional, cell-based; details: Homo sapiens, HT-29, 48 h; for CC50: read-out: LC50 (the source's name); procedure, shortened: as §1
[1] = Cytotoxicity against human IGROV-ET cells after 48 hrs by SRB assay; assay type: functional; details: for CC50: read-out: LC50 (the source's name); procedure, shortened: as §1
[2] = Cytotoxicity against human IGROV cells after 48 hrs by SRB assay; assay type: functional; details: for CC50: read-out: LC50 (the source's name); procedure, shortened: as §1
LNCaP = assay: Cytotoxicity against human LNcaP cells after 48 hrs by SRB assay; assay type: functional; details: for CC50: read-out: LC50 (the source's name); procedure, shortened: as §1
K562 = assay: Cytotoxicity against human K562 cells after 48 hrs by SRB assay; assay type: functional; details: K562, 48 h; for CC50: read-out: LC50 (the source's name); procedure, shortened: as §1
A549 = assay: Cytotoxicity against human A549 cells after 48 hrs by SRB assay; assay type: functional, cell-based; details: Homo sapiens, A549, 48 h; procedure, shortened: as §1
SK-MEL-28 = assay: Cytotoxicity against human SK-MEL-28 cells after 48 hrs by SRB assay; assay type: functional, cell-based; details: Homo sapiens, SK-MEL-28, 48 h; for CC50: read-out: LC50 (the source's name); procedure, shortened: as §1
[3] = Cytotoxicity against human HeLa-APL cells after 48 hrs by SRB assay; assay type: functional; procedure, shortened: as §1
SK-BR-3 = assay: Cytotoxicity against human SKBR3 cells after 48 hrs by SRB assay; assay type: functional; details: SK-BR-3, 48 h; for CC50: read-out: LC50 (the source's name); for GI50: read-out: GI50; procedure, shortened: as §1
LoVo [4] = assay: Cytotoxicity against human LoVo cells after 48 hrs by SRB assay; assay type: functional; details: for CC50: read-out: LC50 (the source's name)
PANC-1 = assay: Cytotoxicity against human PANC1 cells after 48 hrs by SRB assay; assay type: functional; details: PANC-1, 48 h; for CC50: read-out: LC50 (the source's name); procedure, shortened: as §1
DU-145 = assay: Cytotoxicity against human DU145 cells after 48 hrs by SRB assay; assay type: functional, cell-based; details: Homo sapiens, DU-145, 48 h; for CC50: read-out: LC50 (the source's name); procedure, shortened: as §1
LoVo [5] = assay: Cytotoxicity against human doxorubicin resistant LoVo cells after 48 hrs by SRB assay; assay type: functional; details: for CC50: read-out: LC50 (the source's name); procedure, shortened: as §1

Row | SMILES | CC50 (HeLa) | CC50 (HT-29) | CC50 [1] | CC50 [2] | GI50 (LNCaP) | TGI (LNCaP) | CC50 (LNCaP) | CC50 (K562) | LC50 (A549) | CC50 (SK-MEL-28) | LC50 (concentration giving 50% net cell kill) [3] | CC50 (SK-BR-3) | CC50 (LoVo [4]) | CC50 (PANC-1) | CC50 (DU-145) | GI50 (K562) | TGI (K562) | GI50 (LoVo [4]) | TGI (LoVo [4]) | TGI (SK-BR-3) | other results
1 | C/C=C1\NC(=O)[C@H](Cc2ccccc2)NC(=O)[C@@H](C(C)C)NC(=O)[C@@H]([C@H](C)CC)NC(=O)[C@H](NC(=O)[C@H](NC(=O)[C@H](CCCN)NC(=O)[C@H]2CCCN2C(=O)[C@H](NC(=O)[C@@H]2CCCN2C(=O)[C@@H](NC(=O)[C@H](NC(=O)CCCC(C)C)C(C)C)[C@@H](C)O)C(C)C)[C@H](C)CC)[C@H](C)OC(=O)[C@H](C(C)C)NC1=O | 1040 nM | 887 nM | 703 nM | 632 nM | 347 nM | 3240 nM | 1540 nM | 2440 nM | 1910 nM | 1440 nM | 1320 nM | 2780 nM | 4790 nM | 2540 nM | 1650 nM | – | – | – | – | – | –
2 | C/C=C1\NC(=O)[C@H](Cc2ccccc2)NC(=O)[C@@H](C(C)C)NC(=O)[C@@H]([C@H](C)CC)NC(=O)[C@H](NC(=O)[C@H](NC(=O)[C@H](CCCN)NC(=O)[C@H]2CCCN2C(=O)[C@H](NC(=O)CNC(=O)[C@@H](NC(=O)[C@H](NC(=O)CCCC(C)C)C(C)C)[C@@H](C)O)C(C)C)[C@H](C)CC)[C@H](C)OC(=O)[C@H](C(C)C)NC1=O | 1070 nM | 911 nM | 722 nM | 649 nM | 3050 nM | 3320 nM | 1580 nM | 2500 nM | 1960 nM | 1480 nM | 1360 nM | 2850 nM | 4920 nM | 2600 nM | 1700 nM | 2570 nM | 3120 nM | 10700 nM | 9720 nM | – | –
3 | C/C=C1\NC(=O)[C@H](Cc2ccccc2)NC(=O)[C@@H](C(C)C)NC(=O)[C@@H]([C@H](C)CC)NC(=O)[C@H](NC(=O)[C@H](NC(=O)[C@H](CCCN)NC(=O)[C@H]2CCCN2C(=O)[C@H](NC(=O)[C@@H](NC(=O)[C@@H](NC(=O)[C@H](NC(=O)CCCC(C)C)C(C)C)[C@@H](C)O)C(C)C)C(C)C)[C@H](C)CC)CNC(=O)[C@H](C(C)C)NC1=O | 1050 nM | 895 nM | 710 nM | 637 nM | – | – | 1550 nM | 2460 nM | 1930 nM | 1460 nM | 1340 nM | 2810 nM | 4840 nM | 2560 nM | 1670 nM | – | – | 11500 nM | 9550 nM | 8040 nM | GI50 (SK-BR-3): 8660 nM
4 | C/C=C1\NC(=O)[C@H](Cc2ccccc2)NC(=O)[C@@H](CCC2CCCCC2)NC(=O)[C@@H](CCC2CCCCC2)NC(=O)[C@H](NC(=O)[C@@H](CCC2CCCCC2)NC(=O)[C@H](CCCN)NC(=O)[C@H]2CCCN2C(=O)[C@H](NC(=O)[C@@H](NC(=O)[C@@H](NC(=O)[C@H](NC(=O)CCCC(C)C)C(C)C)[C@@H](C)O)C(C)C)C(C)C)[C@H](C)OC(=O)[C@H](C(C)C)NC1=O | 586 nM | 320 nM | 55 nM | 161 nM | 304 nM | 415 nM | 633 nM | 980 nM | 222 nM | 144 nM | 573 nM | 87.8 nM | 264 nM | 1450 nM | 104 nM | 363 nM | 630 nM | 282 nM | 274 nM | 201 nM | GI50 (HeLa): 255 nM; TGI (HeLa): 361 nM; GI50 (HT-29): 359 nM; TGI (HT-29): 339 nM; GI50 [1]: 227 nM; GI50 ([1]; read-out: GI50): 255 nM; GI50 [2]: 139 nM; GI50 ([2]; read-out: GI50): 214 nM; GI50 (A549): 173 nM; GI50 (A549; read-out: GI50): 161 nM; CC50 (LoVo [5]): 27.4 nM; GI50 (SK-MEL-28): 159 nM; GI50 (SK-MEL-28; read-out: GI50): 174 nM; GI50 [3]: 233 nM; TGI [3]: 3400 nM; GI50 (SK-BR-3): 249 nM; GI50 (PANC-1): 1320 nM; TGI (PANC-1): 1380 nM; GI50 (DU-145): 125 nM; GI50 (DU-145; read-out: GI50): 148 nM
5 | C/C=C1\NC(=O)[C@H](Cc2ccccc2)NC(=O)[C@@H](C(C)C)NC(=O)[C@@H]([C@H](C)CC)NC(=O)[C@H](NC(=O)[C@H](NC(=O)[C@H](CCCN)NC(=O)[C@H]2CCCN2C(=O)[C@H](NC(=O)[C@@H](NC(=O)[C@@H](NC(=O)[C@H](NC(=O)CC[C@@H](C)[C@H]2CC[C@H]3[C@@H]4CC[C@@H]5C[C@H](OC(=O)C(F)(F)F)CC[C@]5(C)[C@H]4CC[C@]23C)C(C)C)[C@@H](C)OC(=O)C(F)(F)F)C(C)C)C(C)C)[C@H](C)CC)[C@H](C)OC(=O)[C@H](C(C)C)NC1=O | 789 nM | 921 nM | 2030 nM | 317 nM | 729 nM | 783 nM | 838 nM | 1220 nM | 835 nM | 124 nM | 710 nM | 185 nM | 614 nM | 1370 nM | 663 nM | 1070 nM | 857 nM | 285 nM | 337 nM | 116 nM | GI50 (HT-29): 463 nM; TGI (HT-29): 479 nM; GI50 [1]: 700 nM; GI50 ([1]; read-out: GI50): 638 nM; GI50 [2]: 384 nM; GI50 ([2]; read-out: GI50): 405 nM; GI50 (A549): 890 nM; GI50 (A549; read-out: GI50): 946 nM; GI50 (LoVo [5]): 336 nM; TGI (LoVo [5]): 381 nM; CC50 (LoVo [5]): 2110 nM; GI50 (SK-MEL-28): 158 nM; GI50 (SK-MEL-28; read-out: GI50): 201 nM; GI50 (SK-BR-3): 78.4 nM; GI50 (PANC-1): 1660 nM; TGI (PANC-1): 1370 nM; GI50 (DU-145): 683 nM; GI50 (DU-145; read-out: GI50): 698 nM
